Measured values taken from ChEMBL document CHEMBL4002597, “Exploration of novel piperazine or piperidine constructed non-covalent peptidyl derivatives as proteasome inhibitors” (Eur J Med Chem, 2017).
pIC50: −log10 of the molar value. The source made the active and inactive calls. No cut-off for these calls is given here.

Legend:
[1] = target: T1, Proteasome Macropain subunit MB1 (Homo sapiens, UniProt P28074); assay: Inhibition of chymotrypsin-like activity of human 20S proteasome pretreated for 15 mins followed by Suc-Leu-Leu-Val-Tyr-AMC substrate addition by fluorescence assay
T1 sequence (P28074 whole entry): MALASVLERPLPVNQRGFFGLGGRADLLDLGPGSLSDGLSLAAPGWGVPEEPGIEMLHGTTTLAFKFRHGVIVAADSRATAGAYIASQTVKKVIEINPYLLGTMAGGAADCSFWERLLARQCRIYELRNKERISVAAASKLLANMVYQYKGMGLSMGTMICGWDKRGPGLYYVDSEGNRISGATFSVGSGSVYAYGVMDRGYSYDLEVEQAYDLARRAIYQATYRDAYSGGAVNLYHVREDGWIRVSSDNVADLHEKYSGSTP
Summary of the method: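 Purified human proteasome (25 μg/mL) in 100 mM Tris-HCl pH 8.0 preincubated with compound 15 min, then Suc-Leu-Leu-Val-Tyr-AMC (50 μM) added; 50 μL reaction. AMC release followed as fluorescence increase at ex 355/em 460 nm. IC50 from sigmoidal variable-slope fit.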

[2] = system: RPMI-8226; assay: Cytotoxicity against human RPMI8226 cells measured after 72 hrs by MTS assay; assay type: functional, cell-based; settings: RPMI-8226, 72 h
Summary of the method: (§1)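 MM-1S seeded at 2 × 10⁴/well or RPMI 8226 at 0.5 × 10⁴/well, 100 μL, exposed to compound 72 h. MTS added (0.5 mg/mL final) for 2–4 h, absorbance read at 490 nm with 690 nm background subtraction. Inhibition = (A_control − A_sample)/A_control; IC50 from sigmoidal variable-slope nonlinear fit.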

[3] = system: MM1.S; assay: Cytotoxicity against human MM1S cells measured after 72 hrs by MTS assay; assay type: functional, cell-based; summary of the method: as §1
[4] = target: T2, Proteasome subunit beta type-5 (Mus musculus) (UniProt O55234); assay: Inhibition of chymotrypsin-like activity of 20S proteasome in mouse blood at 0.5 uM pretreated for 40 mins followed by Suc-Leu-Leu-Val-Tyr-AMC substrate addition by fluorescence assay
T2 sequence (whole entry): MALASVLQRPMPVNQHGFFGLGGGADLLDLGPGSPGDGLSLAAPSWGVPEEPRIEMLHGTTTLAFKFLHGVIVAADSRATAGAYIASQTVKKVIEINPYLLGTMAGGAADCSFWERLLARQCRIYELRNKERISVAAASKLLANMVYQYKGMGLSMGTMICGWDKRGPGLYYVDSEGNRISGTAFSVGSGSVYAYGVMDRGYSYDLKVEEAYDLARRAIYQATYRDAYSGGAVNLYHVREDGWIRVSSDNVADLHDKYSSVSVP
Summary of the method: (§2)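 Normal mouse whole blood incubated with compound (1:50 volume ratio) 40 min, then pelleted. Cells lysed in 5 mM EDTA pH 8.0 at 4 °C 60 min, lysate protein by Bradford. 100 μg protein assayed in 20 mM HEPES pH 8.0, 0.5 mM EDTA, 0.05% SDS, 1% DMSO with 50 μM […]; fluorescence ex 355/em 460 nm.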

[5] = target: T2, Proteasome subunit beta type-5 (Mus musculus); assay: Inhibition of chymotrypsin-like activity of 20S proteasome in mouse blood at 2.5 uM pretreated for 40 mins followed by Suc-Leu-Leu-Val-Tyr-AMC substrate addition by fluorescence assay relative to control; summary of the method: as §2
[6] = Half-life in mouse plasma at 2 uM by LC-MS/MS analysis; assay type: ADME, cell-free
Summary of the method: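 Mouse plasma on sodium heparin. 10 mM DMSO stocks diluted to 0.02 mM in 0.05 M sodium phosphate with 0.5% BSA, then spiked into pre-warmed plasma to 2 µM final, duplicates (n=2), 37 °C water bath. Each time point quenched with acetonitrile; sonicated, shaken, centrifuged, supernatant diluted 1:1 in water, LC-MS/MS.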

[7] = system: Mus musculus; assay: In vivo inhibition of chymotrypsin-like activity of 20S proteasome in blood cell of BALB/c mouse at 5 mg/kg, iv after 2 hrs using Suc-Leu-Leu-Val-Tyr-AMC substrate measured by fluorescence assay; assay type: functional
Summary of the method: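 BALB/c mice 6-8 weeks, 3 per group, single i.v. dose; positive control 5 mg/kg. Tail-vein blood taken at 1, 2 and 24 h into K2-EDTA tubes. Blood PBS-washed, cells lysed in 5 mM EDTA pH 8.0 for 60 min at 4 °C, clarified lysate assayed for chymotrypsin-like activity as in the in vitro assay.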

Row | pIC50 [1] | SMILES | pIC50 [2] | pIC50 [3] | also measured
1 | 7.71 | C[C@H](NC(=O)[C@H](CC(=O)NCC(C)(C)C)NC(=O)N1CCC(C(=O)Nc2cnccn2)CC1)C(=O)NCc1ccccc1Cl | – | – | –
2 | 7.74 | CC(C)(C)CNC(=O)C[C@H](NC(=O)N1CCC(C(=O)Nc2cnccn2)CC1)C(=O)N[C@@H](Cc1ccccc1)C(=O)NCc1ccccc1Cl | – | – | –
3 | 7.39 | CC(C)(C)CNC(=O)C[C@H](NC(=O)N1CCC(NC(=O)c2cnccn2)CC1)C(=O)N[C@@H](Cc1ccccc1)C(=O)NCc1ccccc1Cl | – | – | –
4 | 8.18 | CC(C)(C)CNC(=O)C[C@H](NC(=O)N1CCC(C(=O)Nc2cnccn2)CC1)C(=O)N[C@@H](CCc1ccccc1)C(=O)NCc1ccc(F)cc1F | – | – | –
5 | 7.88 | C[C@H](NC(=O)[C@H](CC(=O)NCC(C)(C)C)NC(=O)N1CCC(NC(=O)c2cnccn2)CC1)C(=O)NCc1ccccc1Cl | – | – | –
6 | 7.94 | CC(C)C[C@H](NC(=O)[C@H](CC(=O)NCC(C)(C)C)NC(=O)N1CCC(C(=O)Nc2cnccn2)CC1)C(=O)NCc1ccccc1Cl | – | – | –
7 | 9.00 | CC(C)(C)CNC(=O)C[C@H](NC(=O)N1CCC(C(=O)Nc2ccccn2)CC1)C(=O)N[C@@H](CCc1ccccc1)C(=O)NCc1ccccc1Cl | 8.42 | 8.37 | –
8 | 9.15 | CC(C)(C)CNC(=O)C[C@H](NC(=O)N1CCC(C(=O)Nc2cccnc2)CC1)C(=O)N[C@@H](CCc1ccccc1)C(=O)NCc1ccccc1Cl | 7.68 | 7.68 | inhibition [5]: > 70%
9 | 8.54 | CC(C)(C)CNC(=O)C[C@H](NC(=O)N1CCC(C(=O)Nc2cnccn2)CC1)C(=O)N[C@@H](CCc1ccccc1)C(=O)NCc1ccc2c(c1)OCO2 | – | – | –
10 | 7.66 | CC(C)C[C@H](NC(=O)[C@H](CC(=O)NCC(C)(C)C)NC(=O)N1CCC(NC(=O)c2cnccn2)CC1)C(=O)NCc1ccccc1Cl | – | – | –
11 | 9.05 | CC(C)(C)CNC(=O)C[C@H](NC(=O)N1CCC(C(=O)Nc2nccs2)CC1)C(=O)N[C@@H](CCc1ccccc1)C(=O)NCc1ccccc1Cl | 7.99 | 8.14 | inhibition [4]: Active; inhibition [5]: Active
12 | 9.22 | CC(C)(C)CNC(=O)C[C@H](NC(=O)N1CCC(C(=O)Nc2cnccn2)CC1)C(=O)N[C@@H](CCc1ccccc1)C(=O)NCc1ccccc1Cl | 7.77 | 7.80 | inhibition [5]: > 70%

Further lines, the compound ahead of its results:

Row | SMILES | pIC50 [1] | pIC50 [2] | pIC50 [3] | also measured
13 | COc1ccc(NC(=O)C2CCN(C(=O)N[C@@H](CC(=O)NCC(C)(C)C)C(=O)N[C@@H](CCc3ccccc3)C(=O)NCc3ccccc3Cl)CC2)cc1 | 7.59 | – | – | –
14 | CC(C)(C)CNC(=O)C[C@H](NC(=O)N1CCC(C(=O)Nc2ccon2)CC1)C(=O)N[C@@H](CCc1ccccc1)C(=O)NCc1ccccc1Cl | 8.15 | – | – | –
15 | CC(C)(C)CNC(=O)C[C@H](NC(=O)N1CCC(NC(=O)c2cnccn2)CC1)C(=O)N[C@@H](CCc1ccccc1)C(=O)NCc1ccccc1Cl | 8.96 | 7.69 | 7.73 | –
16 | CC(C)(C)CNC(=O)C[C@H](NC(=O)N1CCC(NC(=O)c2cnccn2)CC1)C(=O)N[C@@H](CCc1ccccc1)C(=O)NCc1ccc(F)cc1F | 7.97 | – | – | –
17 | CC(C)(C)CNC(=O)C[C@H](NC(=O)N1CCC(C(=O)Nc2ccc(F)cc2)CC1)C(=O)N[C@@H](CCc1ccccc1)C(=O)NCc1ccccc1Cl | 8.82 | 7.86 | 7.90 | inhibition [4]: Active; inhibition [5]: Active
18 | CC(C)(C)CNC(=O)C[C@H](NC(=O)c1ccc(F)cc1)C(=O)N[C@@H](CCc1ccccc1)C(=O)NCc1ccccc1Cl | – | – | – | half-life at 2 µM [6]: 5.61 h
19 | CC(C)(C)CNC(=O)C[C@H](NC(=O)N1CCC(NC(=O)c2ccc(F)cc2)CC1)C(=O)N[C@@H](CCc1ccccc1)C(=O)NCc1ccccc1Cl | 8.92 | 8.08 | 8.20 | inhibition [5]: > 70%; half-life at 2 µM [6]: 11.2 h; inhibition in vivo at 5 mg/kg [7]: > 50%
20 | CC(C)(C)CNC(=O)C[C@H](NC(=O)N1CCC(NC(=O)c2cnccn2)CC1)C(=O)N[C@@H](CCc1ccccc1)C(=O)NCc1ccc2c(c1)OCO2 | 8.00 | – | – | –
21 | CC(C)(C)CNC(=O)C[C@H](NC(=O)C1CCN(C(=O)c2ccc(F)cc2)CC1)C(=O)N[C@@H](CCc1ccccc1)C(=O)NCc1ccccc1Cl | 8.59 | 7.64 | 7.50 | –
22 | CC(C)(C)CNC(=O)C[C@H](NC(=O)C1CCN(C(=O)c2cnccn2)CC1)C(=O)N[C@@H](CCc1ccccc1)C(=O)NCc1ccccc1Cl | 8.62 | 7.80 | 7.93 | –
23 | CC(C)(C)CNC(=O)C[C@H](NC(=O)N1CCN(C(=O)c2ccc(F)cc2)CC1)C(=O)N[C@@H](CCc1ccccc1)C(=O)NCc1ccccc1Cl | 8.42 | – | – | –
24 | CC(C)C[C@H](NC(=O)[C@H](CCc1ccccc1)NC(=O)CN1CCOCC1)C(=O)N[C@@H](Cc1ccccc1)C(=O)N[C@@H](CC(C)C)C(=O)[C@@]1(C)CO1 [CARFILZOMIB] | – | – | 8.82 | inhibition [4]: Active; inhibition [5]: Active; inhibition [7]: Active
25 | CC(C)(C)CNC(=O)C[C@H](NC(=O)N1CCC(C(=O)NCc2nccs2)CC1)C(=O)N[C@@H](CCc1ccccc1)C(=O)NCc1ccccc1Cl | 9.00 | 7.68 | 7.65 | inhibition [4]: Active; inhibition [5]: Active
26 | CC(C)(C)CNC(=O)C[C@H](NC(=O)N1CCC(C(=O)Nc2ccc(C(F)(F)F)cc2)CC1)C(=O)N[C@@H](CCc1ccccc1)C(=O)NCc1ccccc1Cl | 6.72 | – | – | –
